# Test results as given in ChEMBL document CHEMBL2034938, “Convenient synthesis of novel geiparvarin analogs with potential anti-cancer activity via click chemistry” (Eur J Med Chem, 2012).
# pIC50: −log10 of the molar value.
# Legend:
# HeLa = assay: Cytotoxicity against human HeLa cells by after 48 hrs by MTT assay; format: functional, cell-based
# Outline: (§1)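 MTT assay; cell lines obtained from Shanghai Institute of Biological Sciences, CAS. Compounds in DMSO stock (10 g/L), diluted in medium just before use. Cells seeded at 8000/well; compound added 24 h later, in duplicate. After 48 h at 37 °C, 5% CO₂, MTT (5 mg/mL in PBS) added for 4 h. Formazan dissolved in DMSO; absorbance read at 570 nm. IC50 taken as the concentration giving 50% growth inhibition.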
# [1] = Cytotoxicity against human L02 cells by after 48 hrs by MTT assay; format: cell-based; conditions: L02, 48 h; outline: as §1
# SW480 = assay: Cytotoxicity against human SW480 cells by after 48 hrs by MTT assay; format: functional, cell-based; conditions: SW480, 48 h; outline: as §1
# MDA-MB-231 = assay: Cytotoxicity against human MDA-MB-231 cells by after 48 hrs by MTT assay; format: functional, cell-based; conditions: MDA-MB-231, 48 h; outline: as §1
# [2] = Cytotoxicity against human QGY7701 cells by after 48 hrs by MTT assay; format: functional, cell-based; conditions: QGY7701, 48 h; outline: as §1
# SGC-7901 = assay: Cytotoxicity against human SGC7901 cells by after 48 hrs by MTT assay; format: functional, cell-based; conditions: SGC-7901, 48 h; outline: as §1
# A549 [3] = assay: Cytotoxicity against human A549 cells by after 48 hrs by MTT assay; format: functional, cell-based; conditions: A549, 48 h; outline: as §1
# A549 [4] = assay: Induction of apoptosis in human A549 cells assessed as early apoptotic cells at 2 uM after 48 hrs by annexinV/propidium iodide staining-based flow cytometric analysis ( Rvb = 0.15%); format: functional
# A549 [5] = assay: Induction of apoptosis in human A549 cells assessed as early apoptotic cells at 1 uM after 48 hrs by annexinV/propidium iodide staining-based flow cytometric analysis ( Rvb = 0.15%); format: functional
# A549 [6] = assay: Induction of apoptosis in human A549 cells assessed as viable cells at 1 uM after 48 hrs by annexinV/propidium iodide staining-based flow cytometric analysis ( Rvb = 95.96%); format: functional; conditions: A549, 48 h, read-out: Activity
# A549 [7] = assay: Induction of apoptosis in human A549 cells assessed as viable cells at 2 uM after 48 hrs by annexinV/propidium iodide staining-based flow cytometric analysis ( Rvb = 95.96%); format: functional; conditions: A549, 48 h, read-out: Activity
# A549 [8] = assay: Induction of apoptosis in human A549 cells assessed as late apoptotic cells at 8 uM after 48 hrs by annexinV/propidium iodide staining-based flow cytometric analysis (reference value: 0.16%); format: functional
# A549 [9] = assay: Induction of apoptosis in human A549 cells assessed as necrotic cells at 2 uM after 48 hrs by annexinV/propidium iodide staining-based flow cytometric analysis (reference value: 3.72%); conditions: A549, 48 h
# A549 [10] = assay: Induction of apoptosis in human A549 cells assessed as early apoptotic cells at 8 uM after 48 hrs by annexinV/propidium iodide staining-based flow cytometric analysis ( Rvb = 0.15%); format: functional
# A549 [11] = assay: Induction of apoptosis in human A549 cells assessed as late apoptotic cells at 2 uM after 48 hrs by annexinV/propidium iodide staining-based flow cytometric analysis (reference value: 0.16%); format: functional
# A549 [12] = assay: Induction of apoptosis in human A549 cells assessed as late apoptotic cells at 1 uM after 48 hrs by annexinV/propidium iodide staining-based flow cytometric analysis (reference value: 0.16%); format: functional
# A549 [13] = assay: Induction of apoptosis in human A549 cells assessed as necrotic cells at 8 uM after 48 hrs by annexinV/propidium iodide staining-based flow cytometric analysis (reference value: 3.72%); conditions: A549, 48 h
# A549 [14] = assay: Induction of apoptosis in human A549 cells assessed as viable cells at 4 uM after 48 hrs by annexinV/propidium iodide staining-based flow cytometric analysis ( Rvb = 95.96%); format: functional; conditions: A549, 48 h, read-out: Activity
# A549 [15] = assay: Induction of apoptosis in human A549 cells assessed as early apoptotic cells at 4 uM after 48 hrs by annexinV/propidium iodide staining-based flow cytometric analysis ( Rvb = 0.15%); format: functional
# A549 [16] = assay: Induction of apoptosis in human A549 cells assessed as late apoptotic cells at 4 uM after 48 hrs by annexinV/propidium iodide staining-based flow cytometric analysis (reference value: 0.16%); format: functional
# A549 [17] = assay: Induction of apoptosis in human A549 cells assessed as viable cells at 8 uM after 48 hrs by annexinV/propidium iodide staining-based flow cytometric analysis ( Rvb = 95.96%); format: functional; conditions: A549, 48 h, read-out: Activity
# A549 [18] = assay: Induction of apoptosis in human A549 cells assessed as necrotic cells at 4 uM after 48 hrs by annexinV/propidium iodide staining-based flow cytometric analysis (reference value: 3.72%); conditions: A549, 48 h
smiles,measurement,setting,value
N#Cc1ccc(Cn2cc(COc3ccc4c(=O)ccoc4c3)nn2)cc1,pIC50,HeLa,< 4.00
same,pIC50,[1],< 3.52
same,pIC50,SW480,< 4.00
same,pIC50,MDA-MB-231,< 4.00
same,pIC50,[2],< 4.00
same,pIC50,SGC-7901,< 4.00
same,pIC50,A549 [3],< 4.00
O=c1ccoc2cc(OCc3cn(Cc4ccc(Cl)cc4)nn3)ccc12,pIC50,HeLa,4.42
same,pIC50,[1],< 3.52
same,pIC50,SW480,< 4.00
same,pIC50,MDA-MB-231,< 4.00
same,pIC50,[2],4.38
same,pIC50,SGC-7901,< 4.00
same,pIC50,A549 [3],< 4.00
C#CCOc1ccc2c(=O)ccoc2c1,pIC50,HeLa,4.19
same,pIC50,[1],< 3.52
same,pIC50,SW480,< 4.00
same,pIC50,MDA-MB-231,< 4.00
same,pIC50,[2],4.23
same,pIC50,SGC-7901,< 4.00
same,pIC50,A549 [3],< 4.00
COc1ccc(Cn2cc(COc3ccc4c(=O)ccoc4c3)nn2)cc1,pIC50,HeLa,4.84
same,pIC50,[1],< 3.52
same,pIC50,SW480,4.69
same,pIC50,MDA-MB-231,< 4.00
same,pIC50,[2],4.25
same,pIC50,SGC-7901,< 4.00
same,pIC50,A549 [3],4.78
O=c1ccoc2cc(OCc3cn(Cc4ccc([N+](=O)[O-])cc4)nn3)ccc12,pIC50,HeLa,4.59
same,pIC50,[1],< 3.52
same,pIC50,SW480,4.71
same,pIC50,[2],< 4.00
same,pIC50,SGC-7901,< 4.00
same,pIC50,A549 [3],< 4.00
Cc1cccc(Cn2cc(COc3ccc4c(=O)ccoc4c3)nn2)c1,pIC50,HeLa,< 4.00
same,pIC50,[1],< 3.52
same,pIC50,SW480,4.93
same,pIC50,MDA-MB-231,4.80
same,pIC50,[2],4.65
same,pIC50,SGC-7901,< 4.00
same,pIC50,A549 [3],4.69
O=c1ccoc2cc(OCc3cn(Cc4cccc(Cl)c4)nn3)ccc12,pIC50,HeLa,< 4.00
same,pIC50,[1],< 3.52
same,pIC50,SW480,4.89
same,pIC50,MDA-MB-231,< 4.00
same,pIC50,[2],4.55
same,pIC50,SGC-7901,< 4.00
same,pIC50,A549 [3],4.86
O=c1ccoc2cc(OCc3cn(Cc4cccc([N+](=O)[O-])c4)nn3)ccc12,pIC50,HeLa,4.76
same,Activity,A549 [4],10.87%
same,pIC50,[1],< 3.52
same,Activity,A549 [5],8.07%
same,viability at 1 µM,A549 [6],86.7%
same,viability at 2 µM,A549 [7],80.1%
same,Activity,A549 [8],5.68%
same,pIC50,SW480,< 4.00
same,necrotic cells at 2 µM,A549 [9],5.68%
same,Activity,A549 [10],21.54%
same,pIC50,MDA-MB-231,< 4.00
same,Activity,A549 [11],3.39%
same,Activity,A549 [12],3%
same,necrotic cells at 8 µM,A549 [13],4.16%
same,viability at 4 µM,A549 [14],74.7%
same,Activity,A549 [15],13.55%
same,Activity,A549 [16],6.36%
same,viability at 8 µM,A549 [17],70.6%
same,necrotic cells at 4 µM,A549 [18],5.44%
same,pIC50,[2],4.85
same,pIC50,SGC-7901,< 4.00
same,pIC50,A549 [3],5.02
CC(C)(C)c1ccc(Cn2cc(COc3ccc4c(=O)ccoc4c3)nn2)cc1,pIC50,HeLa,4.75
same,pIC50,[1],< 3.52
same,pIC50,SW480,4.54
same,pIC50,MDA-MB-231,< 4.00
same,pIC50,[2],< 4.00
same,pIC50,SGC-7901,< 4.00
same,pIC50,A549 [3],< 4.00
O=c1ccoc2cc(OCc3cn(Cc4ccc(F)cc4)nn3)ccc12,pIC50,HeLa,4.92
same,pIC50,[1],< 3.52
same,pIC50,SW480,4.95
same,pIC50,MDA-MB-231,< 4.00
same,pIC50,[2],4.84
same,pIC50,SGC-7901,< 4.00
same,pIC50,A549 [3],< 4.00
O=c1[nH]cc(F)c(=O)[nH]1 [FLUOROURACIL],pIC50,[1],4.33
same,pIC50,SGC-7901,5.22
O=c1ccoc2cc(OCc3cn(Cc4ccccc4Br)nn3)ccc12,pIC50,HeLa,4.84
same,pIC50,[1],< 3.52
same,pIC50,SW480,< 4.00
same,pIC50,MDA-MB-231,< 4.00
same,pIC50,[2],< 4.00
same,pIC50,SGC-7901,< 4.00
same,pIC50,A549 [3],< 4.00
O=c1ccoc2cc(OCc3cn(Cc4ccccc4F)nn3)ccc12,pIC50,HeLa,< 4.00
same,pIC50,[1],< 3.52
same,pIC50,SW480,4.94
same,pIC50,[2],4.43
same,pIC50,SGC-7901,< 4.00
same,pIC50,A549 [3],4.97
Cc1ccc(Cn2cc(COc3ccc4c(=O)ccoc4c3)nn2)cc1,pIC50,HeLa,< 4.00
same,pIC50,[1],< 3.52
same,pIC50,SW480,4.98
same,pIC50,MDA-MB-231,< 4.00
same,pIC50,[2],4.16
same,pIC50,SGC-7901,< 4.00
same,pIC50,A549 [3],4.29
N#Cc1cccc(Cn2cc(COc3ccc4c(=O)ccoc4c3)nn2)c1,pIC50,HeLa,< 4.00
same,pIC50,[1],< 3.52
same,pIC50,SW480,< 4.00
same,pIC50,MDA-MB-231,< 4.00
same,pIC50,[2],4.61
same,pIC50,SGC-7901,< 4.00
same,pIC50,A549 [3],4.84
Cc1ccccc1Cn1cc(COc2ccc3c(=O)ccoc3c2)nn1,pIC50,HeLa,4.82
same,pIC50,[1],< 3.52
same,pIC50,SW480,< 4.00
same,pIC50,MDA-MB-231,< 4.00
same,pIC50,[2],< 4.00
same,pIC50,SGC-7901,< 4.00
same,pIC50,A549 [3],< 4.00
O=c1ccoc2cc(OCc3cn(Cc4cccc(Br)c4)nn3)ccc12,pIC50,HeLa,< 4.00
same,pIC50,[1],< 3.52
same,pIC50,SW480,< 4.00
same,pIC50,MDA-MB-231,< 4.00
same,pIC50,[2],4.75
same,pIC50,SGC-7901,< 4.00
same,pIC50,A549 [3],< 4.00
O=c1ccoc2cc(OCc3cn(Cc4ccc(Br)cc4)nn3)ccc12,pIC50,HeLa,< 4.00
same,pIC50,[1],< 3.52
same,pIC50,SW480,4.43
same,pIC50,MDA-MB-231,< 4.00
same,pIC50,[2],4.02
same,pIC50,SGC-7901,< 4.00
same,pIC50,A549 [3],< 4.00
O=c1ccoc2cc(OCc3cn(Cc4ccccc4Cl)nn3)ccc12,pIC50,HeLa,< 4.00
same,pIC50,[1],< 3.52
same,pIC50,SW480,4.63
same,pIC50,[2],4.70
same,pIC50,SGC-7901,< 4.00
same,pIC50,A549 [3],< 4.00
O=c1ccoc2cc(OCc3cn(Cc4ccccc4)nn3)ccc12,pIC50,HeLa,< 4.00
same,pIC50,[1],< 3.52
same,pIC50,SW480,4.37
same,pIC50,MDA-MB-231,< 4.00
same,pIC50,[2],< 4.00
same,pIC50,SGC-7901,< 4.00
same,pIC50,A549 [3],< 4.00
O=c1ccoc2cc(OCc3cn(Cc4cccc(F)c4)nn3)ccc12,pIC50,HeLa,5.12
same,pIC50,[1],< 3.52
same,pIC50,SW480,< 4.00
same,pIC50,MDA-MB-231,< 4.00
same,pIC50,[2],< 4.00
same,pIC50,SGC-7901,< 4.00
same,pIC50,A549 [3],< 4.00
